In article PMC6045484 (ACS Omega, 2018):
≈ marks a conversion by molar mass, not a printed value.

Key:
SA (ATCC29213) = assay: in vitro antibacterial activity; assay type: cell-based; settings: Staphylococcus aureus; for IC50: ATCC29213, read-out: IC50 (concentration that affords 50% growth inhibition), SA; for MBC: ATCC29213, read-out: MBC (minimum bactericidal concentration), SA; for MIC: ATCC29213, read-out: MIC, SA
Outline: (§1)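 Test compound serially diluted in 20% DMSO/saline and plated in duplicate, up to 20 μg/mL. Inoculum in cation-adjusted Mueller–Hinton broth, pH 7.3, set by OD630 to 5 × 10^5 CFU/mL. Incubated 16–20 h at 35 °C; 530 nm read before and after. IC50 is 50% growth inhibition; MIC is no detectable growth. MBC from clear wells subcultured on agar. Ciprofloxacin control.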

P. falciparum (W2) = assay: in vitro antimalarial activity, plasmodial LDH; assay type: cell-based, Plasmodium falciparum; settings: Plasmodium falciparum, W2, 72 h, read-out: P. falciparum (W2) IC50, CQ-resistant W2 strain, 72 h
Outline: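 P. falciparum-infected erythrocytes (2% parasitemia, 2% hematocrit) in RPMI 1640 with 10% human serum and 60 μg/mL amikacin. Exposed to test compound dilutions for 72 h at 37 °C under 90% N2/5% O2/5% CO2. LDH measured with Malstat reagent (30 min, room temperature), then NBT/PES for 1 h in the dark, stopped with 5% acetic acid, read at 650 nm. IC50 from dose-response curves.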

A. fumigatus ATCC 90906 = assay: in vitro antifungal activity; assay type: cell-based, Aspergillus fumigatus; settings: Aspergillus fumigatus; for IC50: ATCC90906, read-out: A. fumigatus IC50; for MFC: ATCC90906, read-out: A. fumigatus MFC; for MIC: ATCC90906, read-out: A. fumigatus MIC
Outline: (§2)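 Modified NCCLS broth method in Sabouraud dextrose. Inoculum set by OD630 to 1.5 × 10^3 CFU/mL. Test compound serially diluted in 20% DMSO/saline, duplicate wells, up to 20 μg/mL. Incubated 70–74 h at 35 °C; 530 nm read before and after. IC50 is 50% growth inhibition; MIC is no detectable growth. MFC from clear wells subcultured on agar. Amphotericin B control.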

P. falciparum (D6) = assay: in vitro antimalarial activity, plasmodial LDH; assay type: cell-based, Plasmodium falciparum; settings: Plasmodium falciparum, D6, 72 h, read-out: P. falciparum (D6) IC50
C. albicans ATCC90028 = assay: in vitro antifungal activity; assay type: cell-based, Candida albicans; settings: Candida albicans; for IC50: ATCC90028, read-out: C. albicans IC50; for MFC: ATCC90028, read-out: C. albicans MFC; for MIC: ATCC90028, read-out: C. albicans MIC
Outline: as §2

[1] = test system: M. intracellulare (ATCC23068); assay: in vitro antibacterial activity, modified alamarBlue procedure; assay type: cell-based, Mycobacterium intracellulare; settings: Mycobacterium intracellulare; for IC50: ATCC23068, read-out: IC50 (concentration that affords 50% growth inhibition), M. intracellulare; for MBC: ATCC23068, read-out: MBC (minimum bactericidal concentration), M. intracellulare; for MIC: ATCC23068, read-out: MIC, M. intracellulare
Outline: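 Modified alamarBlue microplate method. Test compound serially diluted in 20% DMSO/saline, duplicate wells, up to 20 μg/mL. Inoculum 2.0 × 10^6 CFU/mL in Middlebrook 7H9 with OADC, pH 7.3, containing 5% alamarBlue. Incubated 70–74 h at 37 °C, 10% CO2; fluorescence 544ex/590em read before and after. MIC: no blue-to-pink change. MBC by subculturing blue wells on agar. Ciprofloxacin control.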

C. neoformans ATCC90113 = assay: in vitro antifungal activity; assay type: cell-based, Cryptococcus neoformans; settings: Cryptococcus neoformans; for IC50: ATCC90113, read-out: C. neoformans IC50; for MFC: ATCC90113, read-out: C. neoformans MFC; for MIC: ATCC90113, read-out: C. neoformans MIC
Outline: as §2

MRSA (ATCC33591) = assay: in vitro antibacterial activity; assay type: cell-based, methicillin-resistant Staphylococcus aureus; settings: Staphylococcus aureus, ATCC33591|MRSA, read-out: MIC, MRSA
Outline: as §1

[2] = test system: SK-MEL, KB, BT-549, SK-OV-3, VERO and LLC-PK1 cells; assay: cytotoxicity, neutral red uptake assay; assay type: cell-based, mammalian; settings: highest test concentration 4760 ng/mL
Outline: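 Cells seeded at 25 000/well and allowed 24 h to reach confluence. Test compound was then added and incubated 48 h. Viable cells were counted by a modified neutral red uptake method. The panel was four human cancer lines and two noncancerous mammalian kidney lines. Doxorubicin served as positive control and DMSO as negative control.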

[3] = test system: L. donovani promastigotes; assay: in vitro antileishmanial activity, alamarBlue assay; assay type: cell-based, Leishmania donovani; settings: Leishmania donovani, 48 h; for IC50: read-out: L. donovani IC50, promastigotes, 48 h; for IC90: read-out: L. donovani IC90, promastigotes, 48 h

SMILES | IC50 (SA (ATCC29213)) [µg/mL] | MBC (SA (ATCC29213)) [µg/mL] | MIC (SA (ATCC29213)) [µg/mL] | IC50 (P. falciparum (W2)) [µg/mL] | IC50 (A. fumigatus ATCC 90906) [µg/mL] | MFC (A. fumigatus ATCC 90906) [µg/mL] | MIC (A. fumigatus ATCC 90906) [µg/mL] | IC50 (P. falciparum (D6)) [µg/mL] | IC50 (C. albicans ATCC90028) [µg/mL] | MFC (C. albicans ATCC90028) [µg/mL] | MIC (C. albicans ATCC90028) [µg/mL] | IC50 [1] [µg/mL] | MBC [1] [µg/mL] | MIC [1] [µg/mL] | IC50 (C. neoformans ATCC90113) [µg/mL] | MFC (C. neoformans ATCC90113) [µg/mL] | MIC (C. neoformans ATCC90113) [µg/mL] | MIC (MRSA (ATCC33591)) [µg/mL] | cytotoxicity CTX [2] | IC50 [3] [µg/mL] | also measured
CCCCCCOc1c(OC)cc(NC(C)CCCN)c2nc(C(C)(C)C)cc(C)c12 (stereo not drawn) [compound 52, N^4-(5-Hexyloxy-2-tert-butyl-6-methoxy-4-methylquinolin-8-yl)pentane-1,4-diamine] | 2.83 (≈ 6.59 µM) | 5 (≈ 11.6 µM) | 5 (≈ 11.6 µM) | > 4.76 | 19 (≈ 44.2 µM) | > 20 | > 20 | > 4.76 | 5.91 (≈ 13.8 µM) | 10 (≈ 23.3 µM) | 10 (≈ 23.3 µM) | 3.43 (≈ 7.98 µM) | 5 (≈ 11.6 µM) | 5 (≈ 11.6 µM) | 0.84 (≈ 1.96 µM) | 2.5 (≈ 5.82 µM) | 1.25 (≈ 2.91 µM) | 5 (≈ 11.6 µM) | NC (NC, not cytotoxic up to 4760 ng/mL (4.76 μg/mL)) | 1.77 (≈ 4.12 µM) | IC90 [3]: 2.55 µg/mL (≈ 5.94 µM)
CCCCCCCOc1c(OC)cc(NC(C)CCCN)c2nc(C(C)(C)C)cc(C)c12 (stereo not drawn) [compound 53, N^4-(5-Heptyloxy-2-tert-butyl-6-methoxy-4-methylquinolin-8-yl)pentane-1,4-diamine] | 1.33 (≈ 3 µM) | 5 (≈ 11.3 µM) | 2.5 (≈ 5.63 µM) | 1.3 (≈ 2.93 µM) | 19.3 (≈ 43.5 µM) | > 20 | > 20 | 2 (≈ 4.51 µM) | 5.06 (≈ 11.4 µM) | 10 (≈ 22.5 µM) | 10 (≈ 22.5 µM) | 3.12 (≈ 7.03 µM) | 5 (≈ 11.3 µM) | 5 (≈ 11.3 µM) | 0.67 (≈ 1.51 µM) | 1.25 (≈ 2.82 µM) | 1.25 (≈ 2.82 µM) | 2.5 (≈ 5.63 µM) | NC (NC, not cytotoxic up to 4760 ng/mL (4.76 μg/mL)) | 0.84 (≈ 1.89 µM) | IC90 [3]: 1.95 µg/mL (≈ 4.4 µM)
CCCCCCCCOc1c(OC)cc(NC(C)CCCN)c2nc(C(C)(C)C)cc(C)c12 (stereo not drawn) [compound 54, N^4-(5-Octyloxy-2-tert-butyl-6-methoxy-4-methylquinolin-8-yl)pentane-1,4-diamine] | > 20 | > 20 | > 20 | > 4.76 | > 20 | > 20 | > 20 | > 4.76 | > 20 | > 20 | > 20 | 18.6 (≈ 40.6 µM) | > 20 | > 20 | 9.96 (≈ 21.8 µM) | > 20 | > 20 | > 20 | NC (NC, not cytotoxic up to 4760 ng/mL (4.76 μg/mL)) | 9.74 (≈ 21.3 µM) | IC90 [3]: 15.6 µg/mL (≈ 34 µM)
COc1cc(NC(C)CCCN)c2nc(C(C)(C)C)ccc2c1Oc1ccc(Cl)c(Cl)c1 (stereo not drawn) [compound 55, N^4-(2-tert-Butyl-5-(3,4-dichlorophenoxy)-6-methoxyquinolin-8-yl)pentane-1,4-diamine] | 5.96 (≈ 12.5 µM) | 10 (≈ 21 µM) | 10 (≈ 21 µM) | 0.13 (≈ 0.273 µM) | > 20 | > 20 | > 20 | 0.14 (≈ 0.294 µM) | > 20 | > 20 | > 20 | 9.51 (≈ 20 µM) | 20 (≈ 42 µM) | 20 (≈ 42 µM) | 3.18 (≈ 6.67 µM) | 5 (≈ 10.5 µM) | 5 (≈ 10.5 µM) | 10 (≈ 21 µM) | NC (NC, not cytotoxic up to 4760 ng/mL (4.76 μg/mL)) | 11 (≈ 23.1 µM) | IC90 [3]: > 40 µg/mL
CCCCCOc1c(OC)cc(NC(C)CCCNC(=O)C(N)CCCNC(=N)N)c2nc(C(C)(C)C)ccc12 (stereo not drawn) [compound 94, 2-Amino-N-(4-(2-tert-butyl-6-methoxy-5-(pentyloxy)quinolin-8-ylamino)pentyl)-5-guanidinopentanamide] | 5.85 (≈ 10.5 µM) | 20 (≈ 35.9 µM) | 10 (≈ 17.9 µM) | 4 (≈ 7.17 µM) | > 20 | > 20 | > 20 | 4.76 (≈ 8.53 µM) | 18.6 (≈ 33.4 µM) | 20 (≈ 35.9 µM) | 20 (≈ 35.9 µM) | 11.2 (≈ 20.1 µM) | 20 (≈ 35.9 µM) | 20 (≈ 35.9 µM) | 1.41 (≈ 2.53 µM) | 2.5 (≈ 4.48 µM) | 2.5 (≈ 4.48 µM) | 10 (≈ 17.9 µM) | NC (NC, not cytotoxic up to 4760 ng/mL (4.76 μg/mL)) | 18 (≈ 32.3 µM) | IC90 [3]: 32 µg/mL (≈ 57.4 µM)
CCCCCOc1c(OC)cc(NC(C)CCCNC(=O)C(N)CC(C)C)c2nc(C(C)(C)C)ccc12 (stereo not drawn) [compound 95, 2-Amino-N-(4-(2-tert-butyl-6-methoxy-5-(pentyloxy)quinolin-8-ylamino)pentyl)-4-methylpentanamide] | 2.56 (≈ 4.97 µM) | 5 (≈ 9.71 µM) | 5 (≈ 9.71 µM) | 2.3 (≈ 4.47 µM) | > 20 | > 20 | > 20 | 3.5 (≈ 6.8 µM) | 18.4 (≈ 35.8 µM) | > 20 | > 20 | 12.6 (≈ 24.4 µM) | 20 (≈ 38.9 µM) | 20 (≈ 38.9 µM) | 1.68 (≈ 3.26 µM) | 2.5 (≈ 4.86 µM) | 2.5 (≈ 4.86 µM) | 10 (≈ 19.4 µM) | NC (NC, not cytotoxic up to 4760 ng/mL (4.76 μg/mL)) | 3.5 (≈ 6.8 µM) | IC90 [3]: 6.5 µg/mL (≈ 12.6 µM)
CCCCCOc1c(OC)cc(NC(C)CCCNC(=O)C(N)C(C)CC)c2nc(C(C)(C)C)ccc12 (stereo not drawn) [compound 96, 2-Amino-N-(4-(2-tert-butyl-6-methoxy-5-(pentyloxy)quinolin-8-ylamino)pentyl)-3-methylpentanamide] | 5.35 (≈ 10.4 µM) | 20 (≈ 38.9 µM) | 10 (≈ 19.4 µM) | > 4.76 | > 20 | > 20 | > 20 | > 4.76 | > 20 | > 20 | > 20 | 12.2 (≈ 23.7 µM) | 20 (≈ 38.9 µM) | 20 (≈ 38.9 µM) | 4.95 (≈ 9.62 µM) | 10 (≈ 19.4 µM) | 10 (≈ 19.4 µM) | 10 (≈ 19.4 µM) | NC (NC, not cytotoxic up to 4760 ng/mL (4.76 μg/mL)) | 8.65 (≈ 16.8 µM) | IC90 [3]: 32.6 µg/mL (≈ 63.4 µM)
CCCCCOc1c(OC)cc(NC(C)CCCNC(=O)C(N)Cc2ccccc2)c2nc(C(C)(C)C)ccc12 (stereo not drawn) [compound 97, 2-Amino-N-(4-(2-tert-butyl-6-methoxy-5-(pentyloxy)quinolin-8-ylamino)pentyl)-3-phenylpropanamide] | 5.81 (≈ 10.6 µM) | > 20 | 10 (≈ 18.2 µM) | 1.3 (≈ 2.37 µM) | > 20 | > 20 | > 20 | 2.5 (≈ 4.56 µM) | > 20 | > 20 | > 20 | 14.9 (≈ 27.2 µM) | > 20 | > 20 | 2.29 (≈ 4.17 µM) | 2.5 (≈ 4.56 µM) | 2.5 (≈ 4.56 µM) | 20 (≈ 36.4 µM) | NC (NC, not cytotoxic up to 4760 ng/mL (4.76 μg/mL)) | 4 (≈ 7.29 µM) | IC90 [3]: 6.5 µg/mL (≈ 11.8 µM)
